Source: ChEMBL document CHEMBL1148114, “New antiinfective and human 5-HT2 receptor binding natural and semisynthetic compounds from the Jamaican sponge Smenospongia aurea” (J Nat Prod, 2002)
Converted amounts (≈) assume the structure as drawn. The source made the active and inactive calls. The calls are words filed in the database; no cut-off is given here.

How the values were obtained:
Homo sapiens = species: Homo sapiens; experiment: Displacement of [3H]methylspiperone form human cloned dopamine 4.2 receptor
[1] = target: T1, 5-hydroxytryptamine receptor 2A (Homo sapiens, UniProt P28223); experiment: Displacement of [3H]methylspiperone form human cloned 5HT2A receptor expressed in african green monkey COS7 cells by scintillation spectroscopy; type: cell-based, COS-7
Outline: (§1)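 Transiently CaPO4-transfected COS-7 membranes carrying human 5-HT2A ([3H]methylspiperone) or 5-HT2C ([3H]mesulergine); equilibrium competition in 50 mM Tris pH 7.4, 2 h at 25 °C; nonspecific binding with 10 µM mianserin; filtration on PEI-treated GF/C, scintillation counting. Compounds from 10 mM DMSO stock diluted ≥1:100. Triplicate points, three experiments; Ki via Cheng-Prusoff, geometric means.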

[2] = target: T2, 5-hydroxytryptamine receptor 2C (Homo sapiens, UniProt P28335); experiment: Displacement of [3H]mesulergine form human cloned 5HT2C receptor expressed in african green monkey COS7 cells by scintillation spectroscopy; type: cell-based, COS-7; outline: as §1
T2 sequence (P28335 whole entry): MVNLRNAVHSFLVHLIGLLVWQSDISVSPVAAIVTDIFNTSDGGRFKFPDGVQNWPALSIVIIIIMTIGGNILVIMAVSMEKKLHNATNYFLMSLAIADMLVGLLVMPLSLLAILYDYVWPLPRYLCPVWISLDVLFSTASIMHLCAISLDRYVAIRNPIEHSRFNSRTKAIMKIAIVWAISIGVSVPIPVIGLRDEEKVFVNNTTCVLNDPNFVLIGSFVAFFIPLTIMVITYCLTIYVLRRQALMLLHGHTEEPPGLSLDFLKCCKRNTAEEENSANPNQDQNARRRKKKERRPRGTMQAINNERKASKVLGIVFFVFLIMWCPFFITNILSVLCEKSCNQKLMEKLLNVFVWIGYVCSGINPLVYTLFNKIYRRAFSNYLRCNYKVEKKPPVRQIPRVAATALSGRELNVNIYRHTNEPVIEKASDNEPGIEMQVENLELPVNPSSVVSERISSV

Vero = experiment: Cytotoxicity against african green monkey Vero cells at 4.76 ug/mL; type: cell-based; details: chlorocebus sabaeus
Outline: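 Vero (African green monkey kidney) cells exposed to compound at 4.76 µg/mL to assess cytotoxicity.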

Plasmepsin II [3] = target: T3, Plasmepsin II (Plasmodium falciparum, UniProt P46925); experiment: Inhibition of Plasmodium falciparum plasmepsin-2 by FRET assay
Plasmodium falciparum = experiment: Antimalarial activity against Plasmodium falciparum D6; type: functional, organism-based
[4] = Selectivity index, ratio of IC50 for african green monkey (Cercopithecus aethiops) Vero cells to IC50 for Plasmodium falciparum D6; type: toxicity, cell-based; details: read-out: Selectivity Index
Plasmepsin II [5] = target: T3, Plasmepsin II; experiment: Inhibition of Plasmodium falciparum plasmepsin-2 by fluorescence polarization assay
[6] = test system: Mycobacterium tuberculosis; experiment: Antitubercular activity against Mycobacterium tuberculosis H37Rv at 6.25 ug/mL; type: functional
[7] = test system: Mycobacterium tuberculosis; experiment: Antitubercular activity against Mycobacterium tuberculosis H37Rv; type: functional; details: for MIC: Mycobacterium tuberculosis, H37Rv
[8] = target: T2, 5-hydroxytryptamine receptor 2C; experiment: Displacement of [3H]mesulergine form human cloned 5HT2C receptor expressed in african green monkey COS7 cells at 30 uM by scintillation spectroscopy; type: cell-based; details: cos-7
Outline: (§2)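 Single-point competition on transfected COS-7 membranes (human 5-HT2A with [3H]methylspiperone; 5-HT2C with [3H]mesulergine), 50 mM Tris pH 7.4, 2 h at 25 °C; 10 µM mianserin defines nonspecific binding; filter-bound radioactivity counted by scintillation. DMSO stock 10 mM, diluted at least 1:100 in assay.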

[9] = target: T1, 5-hydroxytryptamine receptor 2A; experiment: Displacement of [3H]methylspiperone form human cloned 5HT2A receptor expressed in african green monkey COS7 cells at 30 uM by scintillation spectroscopy; type: cell-based; details: cos-7; outline: as §2
[10] = Plasmodium falciparum, D6, read-out: IC50

T1 sequence (P28223 whole entry): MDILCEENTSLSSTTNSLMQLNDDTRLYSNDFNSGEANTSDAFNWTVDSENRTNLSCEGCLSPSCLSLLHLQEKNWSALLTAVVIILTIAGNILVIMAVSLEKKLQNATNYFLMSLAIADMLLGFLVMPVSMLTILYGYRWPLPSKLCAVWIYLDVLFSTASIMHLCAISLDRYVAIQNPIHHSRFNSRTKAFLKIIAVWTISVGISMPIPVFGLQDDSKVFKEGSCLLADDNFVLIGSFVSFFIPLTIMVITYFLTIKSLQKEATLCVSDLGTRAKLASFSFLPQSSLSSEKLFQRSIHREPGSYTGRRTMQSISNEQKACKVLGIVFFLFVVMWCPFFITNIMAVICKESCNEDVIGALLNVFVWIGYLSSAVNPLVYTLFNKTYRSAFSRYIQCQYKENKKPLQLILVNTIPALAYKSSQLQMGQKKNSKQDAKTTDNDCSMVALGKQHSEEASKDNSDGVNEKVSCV
T3 sequence (P46925 whole entry): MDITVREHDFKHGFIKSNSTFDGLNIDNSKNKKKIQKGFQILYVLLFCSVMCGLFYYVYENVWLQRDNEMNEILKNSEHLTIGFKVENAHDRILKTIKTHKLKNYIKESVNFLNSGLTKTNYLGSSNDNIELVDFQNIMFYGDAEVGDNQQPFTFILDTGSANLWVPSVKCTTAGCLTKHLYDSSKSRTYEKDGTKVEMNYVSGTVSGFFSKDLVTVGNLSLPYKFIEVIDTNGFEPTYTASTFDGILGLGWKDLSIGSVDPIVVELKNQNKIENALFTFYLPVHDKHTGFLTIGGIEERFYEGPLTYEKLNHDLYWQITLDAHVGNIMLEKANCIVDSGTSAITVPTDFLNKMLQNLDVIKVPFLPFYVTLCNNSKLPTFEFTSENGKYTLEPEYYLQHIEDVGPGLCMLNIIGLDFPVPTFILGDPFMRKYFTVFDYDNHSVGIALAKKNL

Compound | Activity (Homo sapiens) | Ki [1] [µM] | inhibition ([1]; COS-7, concentration not given here) [%] | Ki [2] [µM] | Activity (Vero) | IC50 (Plasmepsin II [3]) [µM] | IC50 (Plasmodium falciparum; [10]) [µg/mL] | selectivity ratio [4] | IC50 (Plasmepsin II [5]) [µM] | inhibition at 6.25 µg/mL [6] [%] | IC50 (Plasmodium falciparum) | inhibition (INH) [7] [%] | MIC [7] [µg/mL] | Ki [8] | Ki [9]
CN1C(=N)N/C(=C/c2c[nH]c3cc(Br)ccc23)C1=O | inactive | > 100 | 10 | 2.3 | Non-toxic | 53 | 1.1 (≈ 3.45 µM) | > 4.3 | 66 |  |  |  |  |  | 
CC(=O)Oc1ccc2c(c1)C[C@]1(C)[C@@H](C)CC[C@H]3C(C)(C)CCC[C@]31O2 [AUREOL ACETATE] | inactive |  |  |  | Non-toxic |  |  |  |  | 34 | Not Active |  |  |  | 
C[C@H]1CC[C@H]2C(C)(C)CCC[C@]23Oc2ccc(O)c(Cl)c2C[C@]13C | inactive |  |  |  | Non-toxic |  | 3.4 (≈ 9.74 µM) | > 1.4 |  | 38 |  |  |  |  | 
C[C@H]1CC[C@H]2C(C)(C)CCC[C@]23Oc2ccc(O)cc2C[C@]13C [AUREOL] | inactive |  |  |  | Non-toxic |  |  |  |  | 31 | Not Active | 31 | > 6.25 |  | 
CN1C(=N)N(C)/C(=C/c2c[nH]c3cc(Br)ccc23)C1=O | inactive | 2 |  | 0.33 | Non-toxic |  | 0.34 (≈ 1.02 µM) | > 14 |  |  |  |  |  |  | 
C/N=C1\NC(=O)/C(=C\c2c[nH]c3ccccc23)N1C [ISOPLYSIN A] | inactive |  |  |  | Non-toxic |  | 0.97 (≈ 3.81 µM) | > 4.9 |  |  |  |  |  | Not Active | Not Active
CC/N=C1\N(C)C(=O)/C(=C\c2c[nH]c3ccccc23)N1C | inactive | 1.7 |  | 3.5 | Non-toxic |  |  |  |  |  | Not Active |  |  |  | 
C/N=C1\N(C)C(=O)/C(=C\c2c[nH]c3ccccc23)N1C [METHYLAPLYSINOPSIN] | inactive |  |  |  | Non-toxic |  |  |  |  |  | Not Active |  |  | Not Active | Not Active
O=C1C(=O)c2[nH]cc3c2C(=C1Br)NCC3 [MAKALUVAMINE O] | inactive |  |  |  | Non-toxic |  | 0.94 (≈ 3.52 µM) | > 5.1 |  |  |  |  |  | Not Active | Not Active
CN1C(=N)N/C(=C/c2c[nH]c3ccccc23)C1=O | inactive |  |  |  | Non-toxic |  |  |  |  |  | Not Active |  |  | Not Active | Not Active
COc1ccc2c(c1)C[C@]1(C)[C@@H](C)CC[C@H]3C(C)(C)CCC[C@]31O2 | inactive |  |  |  | Non-toxic |  |  |  |  | 53 | Not Active |  |  |  | 
C[C@H]1CC[C@H]2C(C)(C)CCC[C@]23Oc2ccc(OC(=S)N(C)C)cc2C[C@]13C | inactive |  |  |  | Non-toxic |  | 0.087 (≈ 0.217 µM) | > 55 |  | 100 |  | 100 | < 6.25 |  | 
